Data: ChEMBL document CHEMBL4706620, “Design, synthesis, biological activity evaluation of 3-(4-phenyl-1H-imidazol-2-yl)-1H-pyrazole derivatives as potent JAK 2/3 and aurora A/B kinases multi-targeted inhibitors” (Eur J Med Chem, 2021)

Assays:
[1] = target: Tyrosine-protein kinase JAK2 (Homo sapiens, UniProt O60674); experiment: Inhibition of JAK2 (unknown origin) incubated for 40 mins in presence of ATP by Kinase-glo luminescence assay
K562 [2] = experiment: Antiproliferative activity against human K562 cells assessed as reduction in cell growth measured after 72 hrs by CCK8 assay; format: functional, cell-based; conditions: K562, 72 h
Aurora kinase A = target: T1, Aurora kinase A (Homo sapiens, UniProt O14965); experiment: Inhibition of Aurora A (unknown origin) incubated for 40 mins in presence of ATP by Kinase-glo luminescence assay
T1 sequence (O14965 whole entry): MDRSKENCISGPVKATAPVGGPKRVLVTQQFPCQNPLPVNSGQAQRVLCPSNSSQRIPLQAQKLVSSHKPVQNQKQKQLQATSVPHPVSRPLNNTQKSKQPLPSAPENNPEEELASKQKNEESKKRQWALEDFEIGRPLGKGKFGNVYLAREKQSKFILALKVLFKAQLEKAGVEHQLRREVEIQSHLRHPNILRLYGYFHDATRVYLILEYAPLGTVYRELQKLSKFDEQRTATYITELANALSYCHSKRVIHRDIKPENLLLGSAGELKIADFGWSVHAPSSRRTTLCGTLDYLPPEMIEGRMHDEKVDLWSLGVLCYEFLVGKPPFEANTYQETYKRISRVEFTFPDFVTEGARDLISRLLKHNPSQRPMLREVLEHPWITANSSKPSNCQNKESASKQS

[3] = target: T2, Tyrosine-protein kinase JAK3 (Homo sapiens, UniProt P52333); experiment: Inhibition of JAK3 (unknown origin) incubated for 40 mins in presence of ATP by Kinase-glo luminescence assay
T2 sequence (P52333 whole entry): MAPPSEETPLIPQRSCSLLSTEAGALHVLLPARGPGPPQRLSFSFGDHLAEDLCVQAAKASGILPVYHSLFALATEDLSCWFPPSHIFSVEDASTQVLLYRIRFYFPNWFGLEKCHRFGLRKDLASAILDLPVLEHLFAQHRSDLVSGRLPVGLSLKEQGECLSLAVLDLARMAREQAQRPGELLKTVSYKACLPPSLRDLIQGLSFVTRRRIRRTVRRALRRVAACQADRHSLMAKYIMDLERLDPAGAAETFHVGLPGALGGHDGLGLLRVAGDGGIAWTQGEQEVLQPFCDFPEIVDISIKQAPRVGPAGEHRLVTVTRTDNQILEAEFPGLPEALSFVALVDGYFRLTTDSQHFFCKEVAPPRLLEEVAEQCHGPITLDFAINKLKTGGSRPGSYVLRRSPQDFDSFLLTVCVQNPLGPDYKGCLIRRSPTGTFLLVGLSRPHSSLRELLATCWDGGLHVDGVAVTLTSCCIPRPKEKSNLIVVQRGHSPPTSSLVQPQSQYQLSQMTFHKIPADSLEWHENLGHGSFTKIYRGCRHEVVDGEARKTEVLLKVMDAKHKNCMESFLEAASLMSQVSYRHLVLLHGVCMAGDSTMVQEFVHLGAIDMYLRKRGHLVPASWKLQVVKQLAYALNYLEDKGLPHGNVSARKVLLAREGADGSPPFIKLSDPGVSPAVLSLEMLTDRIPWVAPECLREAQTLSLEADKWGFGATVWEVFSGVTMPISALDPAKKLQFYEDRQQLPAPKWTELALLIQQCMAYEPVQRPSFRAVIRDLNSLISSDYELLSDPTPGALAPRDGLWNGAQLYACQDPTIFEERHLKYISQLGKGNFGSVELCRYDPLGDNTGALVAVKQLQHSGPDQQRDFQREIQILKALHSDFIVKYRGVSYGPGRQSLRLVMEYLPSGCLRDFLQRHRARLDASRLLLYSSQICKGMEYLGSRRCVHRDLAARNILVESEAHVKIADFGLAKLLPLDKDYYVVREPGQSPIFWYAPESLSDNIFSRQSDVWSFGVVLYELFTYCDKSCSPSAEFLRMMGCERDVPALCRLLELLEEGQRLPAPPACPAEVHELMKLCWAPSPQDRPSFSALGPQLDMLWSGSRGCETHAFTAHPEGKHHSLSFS

HCT-116 [4] = experiment: Antiproliferative activity against human HCT116 cells assessed as reduction in cell growth measured after 72 hrs by CCK8 assay; format: functional, cell-based; conditions: HCT-116, 72 h
Homo sapiens [5] = organism: Homo sapiens; experiment: Selectivity for JAK2 (unknown origin) over Aurora A (unknown origin)
Homo sapiens [6] = organism: Homo sapiens; experiment: Selectivity for JAK3 (unknown origin) over Aurora B (unknown origin)
Homo sapiens [7] = organism: Homo sapiens; experiment: Selectivity for JAK2 (unknown origin) over Aurora B (unknown origin)
Homo sapiens [8] = organism: Homo sapiens; experiment: Selectivity for JAK3 (unknown origin) over Aurora A (unknown origin)
Aurora kinase B = Aurora kinase B (Homo sapiens, UniProt Q96GD4); experiment: Inhibition of Aurora B (unknown origin) incubated for 40 mins in presence of ATP by Kinase-glo luminescence assay
Chain of Aurora kinase B (Q96GD4 whole entry): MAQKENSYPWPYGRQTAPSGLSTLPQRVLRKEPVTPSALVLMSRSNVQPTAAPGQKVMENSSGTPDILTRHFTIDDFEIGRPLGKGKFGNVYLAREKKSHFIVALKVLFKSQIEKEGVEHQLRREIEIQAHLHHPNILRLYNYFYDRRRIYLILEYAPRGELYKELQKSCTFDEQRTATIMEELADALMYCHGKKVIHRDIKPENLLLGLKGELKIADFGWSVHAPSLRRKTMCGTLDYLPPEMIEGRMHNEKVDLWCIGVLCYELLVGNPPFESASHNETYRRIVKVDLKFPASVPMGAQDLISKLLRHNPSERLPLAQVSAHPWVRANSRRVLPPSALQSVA
Outline: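 Kinase reaction at 30 °C for 40 min in 40 mM Tris pH 7.4, 10 mM MgCl2, 0.1 mg/ml BSA, 1 mM DTT, 10 µM ATP, kinase plus substrate; compounds added from 10% DMSO dilutions (1% DMSO final). Remaining ATP measured by Kinase-Glo Plus luminescence; IC50 from nonlinear regression, normalized dose-response fit.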

HCT-116 [9] = experiment: Cell cycle arrest in human HCT116 cells assessed as accumulation of diploid cells at S phase at 10 uM incubated for 48 hrs by propidium iodide staining based flow cytometric analysis (reference value: 11.92 %); format: functional
HCT-116 [10] = experiment: Cell cycle arrest in human HCT116 cells assessed as accumulation of diploid cells at G1 phase at 10 uM incubated for 48 hrs by propidium iodide staining based flow cytometric analysis (reference value: 77.62 %); format: functional
HCT-116 [11] = experiment: Cell cycle arrest in human HCT116 cells assessed as accumulation of diploid cells at G2 phase at 10 uM incubated for 48 hrs by propidium iodide staining based flow cytometric analysis (reference value: 10.46 %); format: functional
K562 [12] = experiment: Cell cycle arrest in human K562 cells assessed as accumulation of diploid cells at S phase at 10 uM incubated for 48 hrs by propidium iodide staining based flow cytometric analysis (reference value: 35.94 %); format: functional
K562 [13] = experiment: Cell cycle arrest in human K562 cells assessed as accumulation of diploid cells at G2 phase at 10 uM incubated for 48 hrs by propidium iodide staining based flow cytometric analysis (reference value: 7.73 %); format: functional
HCT-116 [14] = experiment: Cell cycle arrest in human HCT116 cells assessed as accumulation at […] phase at 10 uM incubated for 48 hrs by propidium iodide staining based flow cytometric analysis (reference value: 2.01 %); format: functional

Chain of Tyrosine-protein kinase JAK2 (O60674 whole entry): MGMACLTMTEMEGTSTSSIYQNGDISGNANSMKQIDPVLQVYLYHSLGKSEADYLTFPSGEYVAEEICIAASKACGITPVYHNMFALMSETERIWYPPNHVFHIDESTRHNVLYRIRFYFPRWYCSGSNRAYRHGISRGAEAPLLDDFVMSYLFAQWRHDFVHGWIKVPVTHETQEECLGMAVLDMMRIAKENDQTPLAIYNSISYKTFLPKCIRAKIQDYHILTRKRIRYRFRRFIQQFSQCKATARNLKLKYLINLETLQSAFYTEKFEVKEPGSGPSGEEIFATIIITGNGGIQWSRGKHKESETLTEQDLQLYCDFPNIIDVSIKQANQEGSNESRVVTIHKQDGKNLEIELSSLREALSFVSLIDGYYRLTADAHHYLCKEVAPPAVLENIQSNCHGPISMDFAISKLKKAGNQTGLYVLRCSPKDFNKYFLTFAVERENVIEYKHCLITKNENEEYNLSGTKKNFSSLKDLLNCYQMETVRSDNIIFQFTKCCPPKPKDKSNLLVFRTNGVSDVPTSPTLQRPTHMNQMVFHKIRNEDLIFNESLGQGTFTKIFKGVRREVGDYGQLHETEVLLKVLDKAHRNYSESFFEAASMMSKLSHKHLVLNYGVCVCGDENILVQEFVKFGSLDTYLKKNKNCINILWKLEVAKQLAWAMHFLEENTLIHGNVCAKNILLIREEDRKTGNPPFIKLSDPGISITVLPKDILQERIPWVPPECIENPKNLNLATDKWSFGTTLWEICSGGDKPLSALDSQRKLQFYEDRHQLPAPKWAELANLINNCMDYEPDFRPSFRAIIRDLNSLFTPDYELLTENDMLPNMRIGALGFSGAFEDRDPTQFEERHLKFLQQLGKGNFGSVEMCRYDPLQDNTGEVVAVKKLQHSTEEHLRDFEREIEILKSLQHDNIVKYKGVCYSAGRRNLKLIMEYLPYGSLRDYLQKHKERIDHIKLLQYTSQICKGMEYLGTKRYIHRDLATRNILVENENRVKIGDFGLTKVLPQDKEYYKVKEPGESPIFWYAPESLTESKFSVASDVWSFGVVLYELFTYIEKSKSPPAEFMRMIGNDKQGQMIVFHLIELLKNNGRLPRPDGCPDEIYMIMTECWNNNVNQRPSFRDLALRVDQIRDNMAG

Cc1nc(Cl)cc(Nc2c[nH]nc2-c2nc(-c3ccc(CN4CCOCC4)cc3)c[nH]2)n1
IC50 [1]: 8 nM
IC50 (K562 [2]): 10000 nM
IC50 (Aurora kinase A): 145 nM
IC50 [3]: 23 nM
IC50 (HCT-116 [4]): > 10000 nM

O=C(Nc1c[nH]nc1-c1nc(-c2ccc(CN3CCCCC3)cc2)c[nH]1)c1cccc(Cl)c1
Selectivity ratio (Homo sapiens [5]): 20
IC50 [1]: 16 nM
Selectivity ratio (Homo sapiens [6]): 20
IC50 (K562 [2]): 2500 nM
IC50 (Aurora kinase A): 1130 nM
IC50 [3]: 13 nM
Selectivity ratio (Homo sapiens [7]): 20
Selectivity ratio (Homo sapiens [8]): 20
IC50 (HCT-116 [4]): > 10000 nM

COc1ccc(C(=O)Nc2c[nH]nc2-c2nc(-c3ccc(CN4CCOCC4)cc3)c[nH]2)cc1
Selectivity ratio (Homo sapiens [5]): 20
IC50 [1]: 14 nM
Selectivity ratio (Homo sapiens [6]): 20
IC50 (K562 [2]): 5650 nM
IC50 (Aurora kinase A): 359 nM
IC50 [3]: 24 nM
Selectivity ratio (Homo sapiens [7]): 20
Selectivity ratio (Homo sapiens [8]): 20
IC50 (Aurora kinase B): > 1000 nM
IC50 (HCT-116 [4]): > 10000 nM

O=C(Nc1c[nH]nc1-c1nc(-c2ccc(CN3CCOCC3)cc2)c[nH]1)c1ccccc1
IC50 (K562 [2]): > 10000 nM
IC50 (HCT-116 [4]): > 10000 nM

O=C(Nc1c[nH]nc1-c1nc(-c2ccc(CN3CCOCC3)cc2)c[nH]1)c1ccc([N+](=O)[O-])cc1
IC50 [1]: 1180 nM
IC50 (K562 [2]): 4340 nM
IC50 (Aurora kinase A): 466 nM
IC50 (Aurora kinase B): 650 nM
IC50 (HCT-116 [4]): 5210 nM

O=C(Nc1c[nH]nc1-c1nc2ccc(CN3CCOCC3)cc2[nH]1)NC1CC1 [AT-9283]
Activity (HCT-116 [9]): 8.24%
Activity (HCT-116 [10]): 66.56%
Activity (HCT-116 [11]): 25.19%
Activity (K562 [12]): 32.31%
Activity (K562 [13]): 14.99%
Activity (HCT-116 [14]): 1.98%
IC50 (Aurora kinase B): 62 nM

COc1ccc(C(=O)Nc2c[nH]nc2-c2nc(-c3ccc(CN4CCCCC4)cc3)c[nH]2)cc1
IC50 (K562 [2]): > 10000 nM
IC50 (Aurora kinase A): 1520 nM
IC50 (HCT-116 [4]): > 10000 nM

O=C(Nc1c[nH]nc1-c1nc(-c2ccc(CN3CCOCC3)cc2)c[nH]1)c1ccc(Cl)cc1
IC50 (K562 [2]): 2630 nM
IC50 (Aurora kinase A): 2510 nM
IC50 [3]: 64 nM
IC50 (HCT-116 [4]): > 10000 nM

CSc1nc(Cl)c(C)c(Nc2c[nH]nc2-c2ncc(-c3ccc(OCCCN4CCOCC4)cc3)[nH]2)n1
IC50 (K562 [2]): 9880 nM
IC50 (HCT-116 [4]): 16100 nM

O=C(Nc1c[nH]nc1-c1nc(-c2ccc(CN3CCCCC3)cc2)c[nH]1)c1ccc(Cl)cc1
IC50 (K562 [2]): > 10000 nM
IC50 (Aurora kinase A): 2060 nM
IC50 (HCT-116 [4]): 1590 nM
